Reference: ChEMBL document CHEMBL5058577, “EUbOPEN Chemogenomics Library 2 (Multiplex)” (2022)

System: HEK-293T
Experiment: Multiplex assay against HEK293T
Assay type: toxicity, cell-based
Details: human
Procedure, shortened: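 Live cells were stained at seeding with Hoechst33342, BioTracker Green Microtubule Cytoskeleton Dye, MitoTracker Red and Annexin V Alexa Fluor 680, then imaged on a CQ1 microscope at 37°C and 5% CO2 after compound addition. CellPathfinder machine-learning gating split cells into Hoechst high-intensity objects or normal cells. Normal cells were split into healthy, pyknosed or fragmented nuclei, and pyknosed cells into mitotic or apoptotic. Tubulin, mitochondrial-mass and membrane-permeability phenotypes are per cents of healthy-nucleus cells.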

[1] = 12 h, 1 µM, compound concentration 1 uM, replicate 1
[2] = 12 h, 1 µM, compound concentration 1 uM, replicate 2
[3] = 12 h, 10 µM, compound concentration 10 uM, replicate 1
[4] = 12 h, 10 µM, compound concentration 10 uM, replicate 2
[5] = 24 h, 1 µM, compound concentration 1 uM, replicate 1
[6] = 24 h, 1 µM, compound concentration 1 uM, replicate 2
[7] = 24 h, 10 µM, compound concentration 10 uM, replicate 1
[8] = 24 h, 10 µM, compound concentration 10 uM, replicate 2
[9] = 48 h, 1 µM, compound concentration 1 uM, replicate 1
[10] = 48 h, 1 µM, compound concentration 1 uM, replicate 2
[11] = 48 h, 10 µM, compound concentration 10 uM, replicate 1
[12] = 48 h, 10 µM, compound concentration 10 uM, replicate 2

COc1c(C)cc(NC(=O)c2nn(Cc3ccc(F)cc3)c3c2CN(C(=O)c2ccc[nH]2)C[C@]3(C)C(N)=O)cc1C
Population Apoptotic (%) [1]: 42%
Population Fragmented Nuclei (%) [1]: 6%
Population Healthy Nuclei (%) [1]: 79%
Population Hoechst High Intensity Objects (%) [1]: 7%
Population Membrane Permeable-Phenotype (%) [1]: 0%
Population Mitochondria Different-Phenotype (%) [1]: 51%
Population Mitotic Cells (%) [1]: 57%
Population Normal (%) [1]: 92%
Population Pyknosed Nuclei (%) [1]: 13%
Population Tubulin-Different-Phenotype (%) [1]: 36%
Total Cell Count [1]: 426
Population Apoptotic (%) [2]: 38%
Population Fragmented Nuclei (%) [2]: 7%
Population Healthy Nuclei (%) [2]: 75%
Population Hoechst High Intensity Objects (%) [2]: 5%
Population Mitochondria Different-Phenotype (%) [2]: 58%
Population Mitotic Cells (%) [2]: 61%
Population Normal (%) [2]: 94%
Population Pyknosed Nuclei (%) [2]: 17%
Population Tubulin-Different-Phenotype (%) [2]: 29%
Total Cell Count [2]: 304
Population Apoptotic (%) [3]: 67%
Population Fragmented Nuclei (%) [3]: 4%
Population Healthy Nuclei (%) [3]: 77%
Population Hoechst High Intensity Objects (%) [3]: 13%
Population Membrane Permeable-Phenotype (%) [3]: 0%
Population Mitochondria Different-Phenotype (%) [3]: 90%
Population Mitotic Cells (%) [3]: 32%
Population Normal (%) [3]: 86%
Population Pyknosed Nuclei (%) [3]: 17%
Population Tubulin-Different-Phenotype (%) [3]: 62%
Total Cell Count [3]: 383
Population Apoptotic (%) [4]: 59%
Population Fragmented Nuclei (%) [4]: 6%
Population Healthy Nuclei (%) [4]: 71%
Population Mitochondria Different-Phenotype (%) [4]: 95%
Population Mitotic Cells (%) [4]: 40%
Population Pyknosed Nuclei (%) [4]: 21%
Population Tubulin-Different-Phenotype (%) [4]: 63%
Total Cell Count [4]: 285
Population Apoptotic (%) [5]: 21%
Population Fragmented Nuclei (%) [5]: 7%
Population Healthy Nuclei (%) [5]: 80%
Population Hoechst High Intensity Objects (%) [5]: 4%
Population Membrane Permeable-Phenotype (%) [5]: 0%
Population Mitochondria Different-Phenotype (%) [5]: 30%
Population Mitotic Cells (%) [5]: 78%
Population Normal (%) [5]: 95%
Population Pyknosed Nuclei (%) [5]: 12%
Population Tubulin-Different-Phenotype (%) [5]: 24%
Total Cell Count [5]: 574
Population Apoptotic (%) [6]: 51%
Population Fragmented Nuclei (%) [6]: 5%
Population Healthy Nuclei (%) [6]: 86%
Population Mitochondria Different-Phenotype (%) [6]: 43%
Population Mitotic Cells (%) [6]: 48%
Population Pyknosed Nuclei (%) [6]: 7%
Population Tubulin-Different-Phenotype (%) [6]: 16%
Total Cell Count [6]: 422
Population Apoptotic (%) [7]: 53%
Population Fragmented Nuclei (%) [7]: 6%
Population Healthy Nuclei (%) [7]: 73%
Population Hoechst High Intensity Objects (%) [7]: 11%
Population Membrane Permeable-Phenotype (%) [7]: 0%
Population Mitochondria Different-Phenotype (%) [7]: 91%
Population Mitotic Cells (%) [7]: 46%
Population Normal (%) [7]: 88%
Population Pyknosed Nuclei (%) [7]: 19%
Population Tubulin-Different-Phenotype (%) [7]: 61%
Total Cell Count [7]: 403
Population Apoptotic (%) [8]: 67%
Population Fragmented Nuclei (%) [8]: 5%
Population Healthy Nuclei (%) [8]: 74%
Population Hoechst High Intensity Objects (%) [8]: 15%
Population Mitochondria Different-Phenotype (%) [8]: 92%
Population Mitotic Cells (%) [8]: 32%
Population Normal (%) [8]: 84%
Population Tubulin-Different-Phenotype (%) [8]: 56%
Total Cell Count [8]: 313
Population Apoptotic (%) [9]: 21%
Population Fragmented Nuclei (%) [9]: 11%
Population Healthy Nuclei (%) [9]: 81%
Population Hoechst High Intensity Objects (%) [9]: 2%
Population Membrane Permeable-Phenotype (%) [9]: 1%
Population Mitochondria Different-Phenotype (%) [9]: 25%
Population Mitotic Cells (%) [9]: 78%
Population Normal (%) [9]: 97%
Population Pyknosed Nuclei (%) [9]: 6%
Population Tubulin-Different-Phenotype (%) [9]: 18%
Total Cell Count [9]: 920
Population Apoptotic (%) [10]: 39%
Population Fragmented Nuclei (%) [10]: 12%
Population Hoechst High Intensity Objects (%) [10]: 3%
Population Mitochondria Different-Phenotype (%) [10]: 28%
Population Mitotic Cells (%) [10]: 60%
Population Normal (%) [10]: 96%
Population Tubulin-Different-Phenotype (%) [10]: 9%
Total Cell Count [10]: 652
Population Apoptotic (%) [11]: 60%
Population Fragmented Nuclei (%) [11]: 8%
Population Healthy Nuclei (%) [11]: 76%
Population Hoechst High Intensity Objects (%) [11]: 14%
Population Membrane Permeable-Phenotype (%) [11]: 0%
Population Mitochondria Different-Phenotype (%) [11]: 93%
Population Mitotic Cells (%) [11]: 39%
Population Normal (%) [11]: 85%
Population Pyknosed Nuclei (%) [11]: 15%
Population Tubulin-Different-Phenotype (%) [11]: 66%
Total Cell Count [11]: 467
Population Apoptotic (%) [12]: 80%
Population Fragmented Nuclei (%) [12]: 9%
Population Healthy Nuclei (%) [12]: 81%
Population Hoechst High Intensity Objects (%) [12]: 10%
Population Mitochondria Different-Phenotype (%) [12]: 90%
Population Mitotic Cells (%) [12]: 19%
Population Normal (%) [12]: 89%
Population Pyknosed Nuclei (%) [12]: 9%
Population Tubulin-Different-Phenotype (%) [12]: 59%
Total Cell Count [12]: 376
